Data on 10 molecules can be found in ChEMBL document CHEMBL3046492, “Synthesis, insecticidal, and acaricidal activities of novel 2-aryl-pyrrole derivatives containing ester groups” (2008).

Common to all, as to assay type: functional
Assay [1] concerns Mythimna separata. Description: Insecticidal activity against fourth-instar larval stage of Mythimna separata (Oriental armyworm) in compound pretreated corn leaves assessed as mortality at 10 mg/kg at 25 +/-1 degC measured after 2 days.
For assay [2], the system named is Culex pipiens pallens. The experiment in a line: Insecticidal activity against fourth-instar larval stage of Culex pipiens pallens (mosquito) assessed as mortality at 0.50 mg/kg at 25 +/-1 degC after 2 days. Conditions: 48 h. The method, boiled down:
(§1)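 Test solutions were prepared by adding 1 mL of each concentrated dilution to 99 mL water. Bioassays were run at 25 ± 1 °C on laboratory-reared insects.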

For assay [3], the system named is Culex pipiens pallens. The experiment in a line: Insecticidal activity against fourth-instar larval stage of Culex pipiens pallens (mosquito) assessed as mortality at 0.25 mg/kg at 25 +/-1 degC after 2 days. The note with it: 48 h. The procedure, abridged: as §1
Assay [4] relates to Mythimna separata. Description: Insecticidal activity against fourth-instar larval stage of Mythimna separata (Oriental armyworm) in compound pretreated corn leaves assessed as mortality at 5 mg/kg at 25 +/-1 degC measured after 2 days.
In assay [5] the test system is Tetranychus cinnabarinus. The experiment in a line: Acaricidal activity against adult Tetranychus cinnabarinus (carmine spider mite) in sieva bean plants assessed as mortality at 200 mg/kg treated for 3 secs measured after 2 days. Conditions: 48 h.
Assay [6] has as its system Mythimna separata. Description: Insecticidal activity against fourth-instar larval stage of Mythimna separata (Oriental armyworm) in compound pretreated corn leaves assessed as mortality at 20 mg/kg at 25 +/-1 degC measured after 2 days.
Assay [7] concerns Culex pipiens pallens. Description: Insecticidal activity against fourth-instar larval stage of Culex pipiens pallens (mosquito) assessed as mortality at 0.10 mg/kg at 25 +/-1 degC after 2 days. The note with it: 48 h. The method, boiled down: as §1
In assay [8] the test system is Tetranychus cinnabarinus. Description: Acaricidal activity against adult Tetranychus cinnabarinus (carmine spider mite) in sieva bean plants assessed as mortality at 100 mg/kg treated for 3 secs measured after 2 days. The note with it: 48 h.
The test system of assay [9] is Tetranychus cinnabarinus. Description: Acaricidal activity against adult Tetranychus cinnabarinus (carmine spider mite) in sieva bean plants assessed as mortality at 50 mg/kg treated for 3 secs measured after 2 days. Conditions: 48 h.

`COc1ccc(C(=O)OCn2c(-c3ccc(Cl)cc3)c(C#N)c(Br)c2C(F)(F)F)cc1`: the mortality – broadly, the percentage killed – at 10 mg/kg in the assay with Mythimna separata [1] worked out at 90%. The mortality at 0.5 mg/kg with Culex pipiens pallens [2] was found to be 70%. Further, the mortality at 0.25 mg/kg in the assay on Culex pipiens pallens [3] stood at 30%. The mortality at 5 mg/kg with Mythimna separata [4] came to 0%. In addition, in the assay with Tetranychus cinnabarinus [5], the mortality at 200 mg/kg came to 0%. Besides, the mortality at 20 mg/kg with Mythimna separata [6] came out at 100%. The mortality at 0.1 mg/kg in the assay on Culex pipiens pallens [7] came to 20%.

In the case of `N#Cc1c(Br)c(C(F)(F)F)n(COC(=O)c2ccccc2)c1-c1ccc(Cl)cc1`, in the assay on Mythimna separata [1], the mortality at 10 mg/kg stood at 60%. In the assay with Tetranychus cinnabarinus [8], the mortality at 100 mg/kg is 100%. In addition, the mortality at 0.5 mg/kg in the assay with Culex pipiens pallens [2] amounted to 100%. Also, the mortality at 0.25 mg/kg in the assay on Culex pipiens pallens [3] amounted to 20%. The mortality at 5 mg/kg with Mythimna separata [4] is 0%. The mortality at 200 mg/kg in the assay on Tetranychus cinnabarinus [5] is 100%. In addition, the mortality at 50 mg/kg in the assay on Tetranychus cinnabarinus [9] worked out at 100%. Further, the mortality at 20 mg/kg in the assay on Mythimna separata [6] was determined as 100%. For the same molecule, the mortality at 0.1 mg/kg with Culex pipiens pallens [7] was found to be 10%.

As for `CC(Oc1ccc(Cl)cc1)C(=O)OCn1c(-c2ccc(Cl)cc2)c(C#N)c(Br)c1C(F)(F)F` (stereo not given), the mortality at 10 mg/kg with Mythimna separata [1] is 80%. Further, the mortality at 100 mg/kg in the assay on Tetranychus cinnabarinus [8] amounted to 95%. Moreover, the mortality at 0.5 mg/kg in the assay on Culex pipiens pallens [2] came out at 100%. The mortality at 0.25 mg/kg in the assay with Culex pipiens pallens [3] worked out at 100%. The mortality at 5 mg/kg in the assay with Mythimna separata [4] amounted to 0%. In addition, in the assay on Tetranychus cinnabarinus [5], the mortality at 200 mg/kg was found to be 98%. Moreover, the mortality at 50 mg/kg in the assay on Tetranychus cinnabarinus [9] stood at 94%. For the same molecule, the mortality at 20 mg/kg in the assay with Mythimna separata [6] was 100%. Moreover, the mortality at 0.1 mg/kg with Culex pipiens pallens [7] was 100%.

`N#Cc1c(Br)c(C(F)(F)F)n(COC(=O)c2ccccc2[N+](=O)[O-])c1-c1ccc(Cl)cc1`: in the assay on Mythimna separata [1], the mortality at 10 mg/kg came to 100%. The mortality at 0.5 mg/kg with Culex pipiens pallens [2] was found to be 100%. In addition, the mortality at 0.25 mg/kg with Culex pipiens pallens [3] came out at 20%. In addition, in the assay with Mythimna separata [4], the mortality at 5 mg/kg was 20%. Besides, in the assay with Tetranychus cinnabarinus [5], the mortality at 200 mg/kg came to 0%. Besides, the mortality at 20 mg/kg in the assay with Mythimna separata [6] worked out at 100%. In addition, in the assay with Culex pipiens pallens [7], the mortality at 0.1 mg/kg amounted to 10%.

`N#Cc1c(Br)c(C(F)(F)F)n(COC(=O)c2ccccc2N)c1-c1ccc(Cl)cc1`: the mortality at 10 mg/kg with Mythimna separata [1] came to 0%. Also, the mortality at 0.5 mg/kg in the assay with Culex pipiens pallens [2] came out at 100%. Also, in the assay with Culex pipiens pallens [3], the mortality at 0.25 mg/kg was determined as 100%. In addition, in the assay on Mythimna separata [4], the mortality at 5 mg/kg is 0%. Also, in the assay with Tetranychus cinnabarinus [5], the mortality at 200 mg/kg was 0%. In addition, in the assay on Mythimna separata [6], the mortality at 20 mg/kg was determined as 10%. Besides, the mortality at 0.1 mg/kg with Culex pipiens pallens [7] was determined as 100%.

For `CC(Oc1cccc([N+](=O)[O-])c1)C(=O)OCn1c(-c2ccc(Cl)cc2)c(C#N)c(Br)c1C(F)(F)F` (stereo not given), the mortality at 10 mg/kg with Mythimna separata [1] is 85%. Moreover, the mortality at 0.5 mg/kg with Culex pipiens pallens [2] is 100%. In addition, in the assay on Culex pipiens pallens [3], the mortality at 0.25 mg/kg came out at 100%. For the same molecule, in the assay with Mythimna separata [4], the mortality at 5 mg/kg is 0%. In addition, the mortality at 200 mg/kg in the assay on Tetranychus cinnabarinus [5] is 0%. In addition, the mortality at 20 mg/kg in the assay on Mythimna separata [6] stood at 100%. The mortality at 0.1 mg/kg in the assay with Culex pipiens pallens [7] turned out to be 90%.

As for `Cc1ccc(C(=O)OCn2c(-c3ccc(Cl)cc3)c(C#N)c(Br)c2C(F)(F)F)cc1`, the mortality at 10 mg/kg in the assay on Mythimna separata [1] came out at 100%. Besides, the mortality at 100 mg/kg in the assay with Tetranychus cinnabarinus [8] is 100%. Further, the mortality at 0.5 mg/kg in the assay on Culex pipiens pallens [2] stood at 100%. Further, the mortality at 0.25 mg/kg in the assay on Culex pipiens pallens [3] turned out to be 100%. For the same molecule, in the assay with Mythimna separata [4], the mortality at 5 mg/kg turned out to be 0%. For the same molecule, the mortality at 200 mg/kg in the assay on Tetranychus cinnabarinus [5] stood at 100%. Moreover, in the assay on Tetranychus cinnabarinus [9], the mortality at 50 mg/kg amounted to 100%. In addition, the mortality at 20 mg/kg with Mythimna separata [6] was determined as 100%. Besides, in the assay on Culex pipiens pallens [7], the mortality at 0.1 mg/kg stood at 100%.

Consider `CC(=O)OCn1c(-c2ccc(Cl)cc2)c(C#N)c(Br)c1C(F)(F)F`, for which the mortality at 10 mg/kg in the assay with Mythimna separata [1] worked out at 90%. In addition, the mortality at 0.5 mg/kg in the assay on Culex pipiens pallens [2] amounted to 100%. For the same molecule, in the assay with Culex pipiens pallens [3], the mortality at 0.25 mg/kg stood at 100%. In addition, the mortality at 5 mg/kg in the assay with Mythimna separata [4] amounted to 0%. For the same molecule, the mortality at 200 mg/kg with Tetranychus cinnabarinus [5] was 0%. Moreover, the mortality at 20 mg/kg with Mythimna separata [6] worked out at 100%. For the same molecule, the mortality at 0.1 mg/kg with Culex pipiens pallens [7] was found to be 100%.

On to `CCCCC(=O)OCn1c(-c2ccc(Cl)cc2)c(C#N)c(Br)c1C(F)(F)F`, for which the mortality at 10 mg/kg with Mythimna separata [1] was determined as 100%. Further, in the assay on Tetranychus cinnabarinus [8], the mortality at 100 mg/kg was 100%. For the same molecule, in the assay with Culex pipiens pallens [2], the mortality at 0.5 mg/kg was 100%. Further, the mortality at 0.25 mg/kg in the assay with Culex pipiens pallens [3] worked out at 100%. In the assay on Mythimna separata [4], the mortality at 5 mg/kg stood at 0%. The mortality at 200 mg/kg with Tetranychus cinnabarinus [5] amounted to 100%. Also, the mortality at 50 mg/kg with Tetranychus cinnabarinus [9] turned out to be 100%. Besides, in the assay on Mythimna separata [6], the mortality at 20 mg/kg turned out to be 100%. Moreover, the mortality at 0.1 mg/kg with Culex pipiens pallens [7] is 100%.

On to `CC(Oc1cccc(Cl)c1)C(=O)OCn1c(-c2ccc(Cl)cc2)c(C#N)c(Br)c1C(F)(F)F` (stereo not given), for which, in the assay with Mythimna separata [1], the mortality at 10 mg/kg was determined as 45%. Also, the mortality at 100 mg/kg with Tetranychus cinnabarinus [8] turned out to be 93%. The mortality at 0.5 mg/kg in the assay with Culex pipiens pallens [2] was 100%. Further, the mortality at 0.25 mg/kg in the assay with Culex pipiens pallens [3] amounted to 100%. In the assay with Mythimna separata [4], the mortality at 5 mg/kg amounted to 0%. The mortality at 200 mg/kg in the assay with Tetranychus cinnabarinus [5] was 98%. Moreover, the mortality at 50 mg/kg in the assay on Tetranychus cinnabarinus [9] was determined as 93%. Also, the mortality at 20 mg/kg in the assay with Mythimna separata [6] is 100%. Besides, the mortality at 0.1 mg/kg in the assay with Culex pipiens pallens [7] came to 100%.
